Test results from ChEMBL document CHEMBL1770100, “Design and synthesis of N-phenylacetyl (sulfonyl) 4,5-dihydropyrazole derivatives as potential antitumor agents” (Bioorg Med Chem Lett, 2011).

What was measured:
HepG2 = assay: Cytotoxicity against human HepG2 after 48 hrs by MTT assay; type: functional, cell-based; conditions: HepG2, 48 h
How it was run: (§1)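 Log-phase cells in RPMI 1640 with 10% FBS, diluted to 3 × 10⁴ cells/mL and seeded in 96-well plates. After 24 h at 37 °C, 5% CO₂, samples at pre-set concentrations were added to six wells, with 5-fluorouracil as positive reference. Exposure was 48 h. MTT at 2.5 mg/mL in PBS was added for 4 h, formazan dissolved in DMSO, A570 read. IC50 = concentration giving 50% survival. Three experiments in triplicate, mean ± SD.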

SGC-7901 = assay: Cytotoxicity against human SGC7901 after 48 hrs by MTT assay; type: functional, cell-based; conditions: SGC-7901, 48 h; how it was run: as §1
PC-3 = assay: Cytotoxicity against human PC3 after 48 hrs by MTT assay; type: functional, cell-based; conditions: PC-3, 48 h; how it was run: as §1
[1] = target: Telomerase reverse transcriptase (Homo sapiens, UniProt O14746); assay: Inhibition of telomerase activity expressed in human SGC7901 cells by SYBER green dye based TRAP; type: cell-based, SGC-7901
How it was run: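 Modified TRAP assay using total cell lysate of SGC-7901 as the telomerase source. Lysate protein was measured by Bio-Rad assay against BSA standards. Extension products were resolved on 10% polyacrylamide gels and stained with SYBR Green. Reported as IC50.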

[2] = Selectivity index, ratio of IC50 for Thermus aquaticus taq polymerase to IC50 for telomerase
[3] = target: DNA polymerase I, thermostable (Thermus aquaticus, UniProt P19821); assay: Inhibition of Thermus aquaticus taq polymerase
Chain of DNA polymerase I, thermostable (P19821 whole entry): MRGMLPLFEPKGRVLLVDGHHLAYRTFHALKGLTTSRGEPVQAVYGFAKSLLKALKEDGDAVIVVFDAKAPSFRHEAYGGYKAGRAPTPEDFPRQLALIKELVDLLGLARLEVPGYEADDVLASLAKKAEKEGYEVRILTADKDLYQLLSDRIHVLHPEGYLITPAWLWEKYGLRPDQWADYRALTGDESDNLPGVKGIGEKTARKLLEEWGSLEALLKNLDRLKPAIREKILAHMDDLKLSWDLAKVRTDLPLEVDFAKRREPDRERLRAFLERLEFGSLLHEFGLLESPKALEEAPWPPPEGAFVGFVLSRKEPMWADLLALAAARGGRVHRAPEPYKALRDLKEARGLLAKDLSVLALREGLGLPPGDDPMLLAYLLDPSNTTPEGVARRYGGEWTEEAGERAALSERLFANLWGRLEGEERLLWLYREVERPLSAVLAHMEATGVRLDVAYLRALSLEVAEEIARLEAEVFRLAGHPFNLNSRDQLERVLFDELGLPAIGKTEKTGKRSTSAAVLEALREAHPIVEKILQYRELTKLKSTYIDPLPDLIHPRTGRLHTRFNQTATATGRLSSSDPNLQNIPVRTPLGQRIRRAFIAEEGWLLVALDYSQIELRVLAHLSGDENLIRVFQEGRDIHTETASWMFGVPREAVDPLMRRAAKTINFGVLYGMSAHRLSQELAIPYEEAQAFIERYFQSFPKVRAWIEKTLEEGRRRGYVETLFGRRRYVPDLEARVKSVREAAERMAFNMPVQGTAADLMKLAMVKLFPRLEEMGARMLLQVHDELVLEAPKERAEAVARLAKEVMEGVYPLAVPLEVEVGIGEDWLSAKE

Chain of Telomerase reverse transcriptase (O14746 whole entry): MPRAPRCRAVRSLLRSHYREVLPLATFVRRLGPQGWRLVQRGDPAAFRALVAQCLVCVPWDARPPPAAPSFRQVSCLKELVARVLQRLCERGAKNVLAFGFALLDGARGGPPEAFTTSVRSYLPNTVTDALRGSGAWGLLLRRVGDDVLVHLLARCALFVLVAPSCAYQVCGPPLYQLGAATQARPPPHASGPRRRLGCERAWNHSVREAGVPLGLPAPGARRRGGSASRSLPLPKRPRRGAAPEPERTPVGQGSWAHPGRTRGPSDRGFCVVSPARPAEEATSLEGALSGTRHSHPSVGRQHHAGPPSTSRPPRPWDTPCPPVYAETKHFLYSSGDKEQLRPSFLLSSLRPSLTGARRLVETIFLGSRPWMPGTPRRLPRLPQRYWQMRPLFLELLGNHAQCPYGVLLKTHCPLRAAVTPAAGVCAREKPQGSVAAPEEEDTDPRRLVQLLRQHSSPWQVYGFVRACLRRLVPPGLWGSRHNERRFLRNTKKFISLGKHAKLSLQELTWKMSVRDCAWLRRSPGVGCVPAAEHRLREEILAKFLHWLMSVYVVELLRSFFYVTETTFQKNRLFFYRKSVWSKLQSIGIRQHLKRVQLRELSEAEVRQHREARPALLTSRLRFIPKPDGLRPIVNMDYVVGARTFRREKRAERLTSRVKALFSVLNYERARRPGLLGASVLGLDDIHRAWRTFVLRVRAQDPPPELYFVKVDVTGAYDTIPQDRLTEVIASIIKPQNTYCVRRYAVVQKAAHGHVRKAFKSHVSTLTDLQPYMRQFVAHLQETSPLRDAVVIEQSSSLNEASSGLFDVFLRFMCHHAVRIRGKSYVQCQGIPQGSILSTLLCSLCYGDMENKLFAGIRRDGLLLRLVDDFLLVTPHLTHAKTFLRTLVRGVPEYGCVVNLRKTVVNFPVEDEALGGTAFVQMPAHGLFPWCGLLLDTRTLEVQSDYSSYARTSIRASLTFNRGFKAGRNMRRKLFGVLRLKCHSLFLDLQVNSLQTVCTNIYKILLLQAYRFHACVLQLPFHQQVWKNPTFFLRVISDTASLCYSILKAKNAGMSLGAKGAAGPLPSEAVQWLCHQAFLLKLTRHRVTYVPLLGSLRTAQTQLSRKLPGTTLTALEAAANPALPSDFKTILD

SMILES	IC50 (HepG2) [µM]	IC50 (SGC-7901) [µM]	IC50 (PC-3) [µM]	IC50 [1] [µM]	Ratio IC50 [2]	IC50 [3] [µM]
CC1=NN(C(=O)Cc2ccc([N+](=O)[O-])cc2)C(c2ccccc2O)C1 (stereo not drawn)	107	97.3	132			
CC[n+]1c(-c2ccccc2)c2cc(N)ccc2c2ccc(N)cc21 [HOMIDIUM BROMIDE]				2.6		
CC1=NN(C(=O)c2ccccc2C)C(c2ccccc2O)C1 (stereo not drawn)	95.2	104	106	24.5	2.1	50.5
CC1=NN(C(=O)CCl)C(c2ccccc2O)C1 (stereo not drawn)	47.9	26.8	20.1	9.5	2.1	20.4
O=c1[nH]cc(F)c(=O)[nH]1 [FLUOROURACIL]	18.9	31.5	15.7			
CC1=NN(C(=O)c2ccccc2)C(c2ccccc2O)C1 (stereo not drawn)	29.4	21.2	30.9	4	2	8
CC1=NN(C(=O)c2ccccc2Cl)C(c2ccccc2O)C1 (stereo not drawn)	95.5	103	84.2			36
CC1=NN(C(=O)c2ccc(C)cc2)C(c2ccccc2O)C1 (stereo not drawn)	78.9	51.5	116	31.5		
CC1=NN(S(=O)(=O)c2ccc(C)cc2)C(c2ccccc2O)C1 (stereo not drawn)	66.8	73.6	85.5	16.8	1.9	30
CC1=NN(S(=O)(=O)c2ccccc2)C(c2ccccc2O)C1 (stereo not drawn)	57.2	66.4	50.6	17.3	1.8	31
CC1=NN(C(=O)c2ccccc2)C(c2cccc(C)c2O)C1 (stereo not drawn)	177	150	154			
